In ChEMBL document CHEMBL4152278 (Eur J Med Chem, 2018):
Active and inactive are the calls of the source.

Legend:
[1] = test system: Influenza A virus; assay: Antiviral activity against Influenza A virus (A/WSN/1933(H1N1)) infected in BALB/c mouse assessed as protection against virus-induced infection at 48 umol/kg/day administered via oral gavage for 5 days; type: functional, organism-based
Procedure, shortened: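 Female BALB/c mice (4–5 weeks old), 10 per group. Drug was given by oral gavage twice daily for 5 days at 48 μmol/kg/day. Intranasal challenge with 10 MLD50 of A/WSN/1933 (H1N1) 4 h after the first dose. PBS placebo on the same schedule. Survival was observed daily and compared by log-rank (Mantel–Cox) test.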

[2] = test system: Influenza A virus; assay: Antiviral activity against Influenza A virus (A/WSN/1933(H1N1)) infected in MDCK cells expressing wild type neuraminidase assessed as protection against virus-induced cytopathic effect after 48 hrs by CellTiter96 aqueous non-radioactive cell proliferation assay; type: functional, organism-based
Procedure, shortened: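 Virus at 100 TCID50 was premixed with inhibitor at varied concentrations, then added to MDCK cells (1×10^5 cells/mL). Cells were held 48 h at 37 °C under 5% CO2. Cytopathic effect was read as MTS absorbance at 490 nm after 15 min. EC50 was taken from a curve fit of percent CPE versus concentration.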

[3] = Cytotoxicity against MDCK cells after 48 hrs by CellTiter96 aqueous non-radioactive cell proliferation assay; type: cell-based, Canis lupus familiaris; details: dog
[4] = Half life in rabbit plasma by HPLC method; type: ADME, cell-free, Oryctolagus cuniculus
Procedure, shortened: (§1)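 A 20 mM DMSO stock was diluted to 1 mM in buffer (50 mM HCl/KCl pH 1.3, acetate pH 4.1, phosphate pH 7.4 at 50 or 10 mM, borate pH 9.1, glycine pH 9.2), rat plasma or […]. Mixtures were shaken at 1000 rpm, 37 °C, and sampled over time for reversed-phase HPLC (214 or 254 nm). Half-life came from a pseudo-first-order fit; remaining parent was assessed at 96 h. Three runs for ZA derivatives, single for GOC derivatives.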

[5] = Half life in HCl/KCl solution at pH 1.3 by HPLC method; type: physicochemical; procedure, shortened: as §1
[6] = Half life in borate buffer at pH 9.1 by HPLC method; type: physicochemical; procedure, shortened: as §1
[7] = Metabolic stability in […] assessed as parent compound remaining after 96 hrs by HPLC method; type: ADME, cell-free, Oryctolagus cuniculus; details: rabbit, plasma; read-out: Stability
[8] = Half life in glycine buffer at pH 9.2 by HPLC method; type: physicochemical; procedure, shortened: as §1
[9] = Chemical stability in HCl/KCl solution at pH 1.3 assessed as parent compound remaining after 96 hrs by HPLC method; type: physicochemical; details: read-out: Stability; procedure, shortened: as §1
[10] = Drug uptake in MDCK cells at 100 uM after 48 hrs by LC-MS analysis; type: ADME, cell-based, Canis lupus familiaris; details: dog
Procedure, shortened: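 MDCK cells (2.5×10^6, grown overnight) were exposed to compound at 100 µM final in 2% FBS medium for 48 h, with a DMSO mock. Cells were washed, lysed in RIPA, methanol-precipitated at −80 °C and filtered (10 kDa cutoff). Parent and hydrolysis product were quantified by LC–MS/MS against calibration curves (0.03–300 µM) spiked into mock lysate.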

[11] = test system: Influenza A virus; assay: Antiviral activity against Influenza A virus (A/WSN/1933(H1N1)) infected in BALB/c mouse assessed as increase in mouse survival rate at 1.2 umol/kg/day administered intranasally for 5 days and measured at day 21 relative to control; type: functional, organism-based
[12] = Half life in human serum at 16 mg; type: ADME, organism-based
[13] = test system: Influenza A virus; assay: Antiviral activity against Influenza A virus (A/WSN/1933(H1N1)) infected in BALB/c mouse assessed as mouse survival rate at 1.2 umol/kg/day administered intranasally for 5 days and measured at day 21 relative to control; type: functional; details: inhaled or nasal
[14] = test system: Influenza A virus; assay: Antiviral activity against Influenza A virus (A/WSN/1933(H1N1)) infected in BALB/c mouse assessed as increase in mouse survival rate at 2.4 umol/kg/day administered intranasally for 5 days and measured at day 21 relative to control; type: functional, organism-based
Procedure, shortened: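 Female BALB/c mice (4–5 weeks old), 10 per group. Drug was given by intranasal instillation twice daily for 5 days at 2.4 μmol/kg/day, with half the dose at each administration. Mice were infected intranasally with 10 MLD50 of A/WSN/1933 (H1N1) under zoletil anaesthesia, 4 h after the first dose. PBS placebo on the same schedule. Survival was followed daily and curves compared by log-rank test.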

[15] = Half life in 10 mM phosphate buffer at pH 7.4 by HPLC method; type: physicochemical; procedure, shortened: as §1
[16] = Half life in acetate buffer at pH 4.1 by HPLC method; type: physicochemical; procedure, shortened: as §1
[17] = Half life in 50 mM phosphate buffer at pH 7.4 by HPLC method; type: physicochemical; procedure, shortened: as §1
[18] = Half life in rat plasma by HPLC method; type: ADME, cell-free; procedure, shortened: as §1
[19] = Chemical stability in acetate buffer at pH 4.1 assessed as parent compound remaining after 96 hrs by HPLC method; type: physicochemical; details: read-out: Stability; procedure, shortened: as §1

## CCOC(=O)C1=C[C@@H](OC(CC)CC)[C@H](NC(C)=O)[C@@H](N)C1
[1]
  Activity: Active

## CCC(CC)O[C@@H]1C=C(P(=O)(O)O)C[C@H](N/C(N)=N/C(=O)CSc2ccc3ccccc3c2)[C@H]1NC(C)=O
[2]
  EC50: 0.8 nM

## CCCCCCCC(=O)/N=C(\N)N[C@H]1CC(C(=O)O)=C[C@@H](OC(CC)CC)[C@@H]1NC(C)=O
[3]
  CC50 at 48 h: > 100000 nM
[4]
  half-life: 96 h
[5]
  half-life: > 96 h
[1]
  Activity: Active
[6]
  half-life: 18.1 h
[7]
  remaining at 96 h: 55%
[8]
  half-life: 22.4 h
[2]
  EC50: 1 nM
[9]
  remaining at 96 h: > 75%
[10]
  Drug uptake: 1225 nM

## CCC(CC)O[C@@H]1C=C(C(=O)O)C[C@H](NC(=N)N)[C@H]1NC(C)=O
[3]
  CC50 at 48 h: > 100000 nM
[2]
  EC50: 7 nM

## CC(=O)N[C@H]1[C@H]([C@H](O)[C@H](O)CO)OC(C(=O)O)=C[C@@H]1NC(=N)N [ZANAMIVIR]
[11]
  Activity: Active
[2]
  EC50: 27 nM

## CCC(CC)O[C@@H]1C=C(P(=O)(O)O)C[C@H](NC(=N)N)[C@H]1NC(C)=O
[2]
  EC50: 3.8 nM

## CC(=O)N[C@H]1[C@H]([C@H](O)[C@H](O)CO)OC(C(=O)O)=C[C@@H]1N=C(N)N [ZANAMIVIR]
[12]
  half-life: 2 to 5 h
[3]
  CC50 at 48 h: > 100000 nM

## CCCCCCCC(=O)/N=C(\N)N[C@H]1C=C(C(=O)O)O[C@@H]([C@H](O)[C@H](O)CO)[C@@H]1NC(C)=O
[13]
  survival at 1.2 µmol/kg: 100%
[14]
  Activity: Active
[3]
  CC50 at 48 h: > 100000 nM
[5]
  half-life: > 96 h
[6]
  half-life: 26.1 h
[15]
  half-life: 56.8 h
[16]
  half-life: > 96 h
[2]
  EC50: 90 nM
[17]
  half-life: 39.2 h
[9]
  remaining at 96 h: > 75%
[18]
  half-life: 29.5 h
[19]
  remaining at 96 h: > 75%

## CCC(CC)O[C@@H]1C=C(C(=O)O)C[C@H](N/C(N)=N/C(=O)[C@@H](C)c2ccc3cc(OC)ccc3c2)[C@H]1NC(C)=O
[3]
  CC50 at 48 h: > 100000 nM
[4]
  half-life: > 96 h
[5]
  half-life: > 96 h
[6]
  half-life: 76.7 h
[15]
  half-life: 69.7 h
[7]
  remaining at 96 h: 76%
[8]
  half-life: 81.4 h
[2]
  EC50: 2 nM
[17]
  half-life: 64.9 h
[9]
  remaining at 96 h: > 75%

## COc1ccc2cc([C@H](C)C(=O)/N=C(\N)N[C@H]3C=C(C(=O)O)O[C@@H]([C@H](O)[C@H](O)CO)[C@@H]3NC(C)=O)ccc2c1
[13]
  survival at 1.2 µmol/kg: 70%
[3]
  CC50 at 48 h: > 100000 nM
[15]
  half-life: 67.2 h
[2]
  EC50: 140 nM
[18]
  half-life: 67.7 h

## CCC(CC)O[C@@H]1C=C(C(=O)O)C[C@H](N)[C@H]1NC(C)=O [OSELTAMIVIR CARBOXYLATE]
[3]
  CC50 at 48 h: > 100000 nM
[2]
  EC50: 16 nM
